Laboratory results taken from ChEMBL document CHEMBL2169847, “New tricks for an old natural product: discovery of highly potent evodiamine derivatives as novel antitumor agents by systemic structure-activity relationship analysis and biological evaluations” (J Med Chem, 2012).
The source made the active and inactive calls. No cut-off for these calls is given here.

Columns and labels:
[1] = system: A549; assay: Cytotoxicity against human A549 cells incubated for 72 hrs by MTT assay; assay type: functional; conditions: A549, 72 h
Outline: (§1)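 MTT assay. Cells seeded at 5 × 10³/well and grown 24 h at 37 °C, 5% CO₂. Compounds added at several concentrations in triplicate wells, with 0.1% DMSO control, for 72 h. MTT then added for 4 h, formazan dissolved in DMSO, and absorbance read at 570 nm. GI₅₀ by Logit method; three experiments.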

[2] = system: HCT-116; assay: Cytotoxicity against human HCT116 cells incubated for 72 hrs by MTT assay; assay type: functional; conditions: HCT-116, 72 h; outline: as §1
[3] = system: Mus musculus; assay: Toxicity in BALB/C nude mouse xenografted with human A549 cells assessed as reduction in body weight at 2 mg/kg, ip administered as a single dose on 17th day and measured on 30 to 33 days post implantation; assay type: organism-based; set-up: dose 2 mg/kg, route intraperitoneal; conditions: in vivo
Outline: (§2)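 Cells implanted subcutaneously in right axilla of nude mice; dosing began at tumor volume about 100−300 mm³ (day 17). Randomized, six mice per treatment group and eight controls; ip injection. Tumor volume by caliper, TV = 1/2 × a × b², with body weight every 4 days. Mice sacrificed day 30−33 and tumors removed. Mean SEM, Student's t test versus control.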

[4] = system: MDA-MB-435; assay: Cytotoxicity against human MDA-MB-435 cells incubated for 72 hrs by MTT assay; assay type: functional; conditions: MDA-MB-435, 72 h; outline: as §1
[5] = target: T1, DNA topoisomerase 1 (Homo sapiens) (UniProt P11387); assay: Inhibition of Top1 assessed as suppression of supercoiled pBR322 DNA relaxation measuring appearance of short DNA fragments at 100 uM incubated for 15 mins by electrophoresis method
T1 sequence (whole entry): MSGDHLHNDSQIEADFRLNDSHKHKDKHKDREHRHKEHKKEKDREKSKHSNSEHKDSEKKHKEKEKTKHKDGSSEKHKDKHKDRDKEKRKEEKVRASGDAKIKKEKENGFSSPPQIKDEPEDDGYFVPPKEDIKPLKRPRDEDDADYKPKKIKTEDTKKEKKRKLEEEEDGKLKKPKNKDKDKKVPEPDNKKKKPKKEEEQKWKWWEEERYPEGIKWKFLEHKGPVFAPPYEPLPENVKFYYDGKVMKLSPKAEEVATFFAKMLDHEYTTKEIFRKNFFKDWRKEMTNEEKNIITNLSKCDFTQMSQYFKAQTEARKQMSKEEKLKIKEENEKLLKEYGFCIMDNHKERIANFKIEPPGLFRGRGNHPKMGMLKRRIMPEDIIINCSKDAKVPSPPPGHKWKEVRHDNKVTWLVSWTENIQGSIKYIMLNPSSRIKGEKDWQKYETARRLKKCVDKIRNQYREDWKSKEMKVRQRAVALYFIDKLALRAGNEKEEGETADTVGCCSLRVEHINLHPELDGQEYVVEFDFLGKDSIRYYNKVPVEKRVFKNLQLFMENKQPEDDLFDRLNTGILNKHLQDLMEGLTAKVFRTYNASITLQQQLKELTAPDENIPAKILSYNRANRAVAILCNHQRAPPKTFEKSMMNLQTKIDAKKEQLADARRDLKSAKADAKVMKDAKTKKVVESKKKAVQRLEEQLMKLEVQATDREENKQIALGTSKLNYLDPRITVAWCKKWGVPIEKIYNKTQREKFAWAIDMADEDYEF

[6] = system: A549; assay: Antitumor activity against human A549 cells xenografted in BALB/C nude mouse assessed as tumor growth inhibition at 2 mg/kg, ip administered as a single dose on 17th day post implantation and measured on 30 to 33 days post implantation; assay type: functional, organism-based; set-up: dose 2 mg/kg; outline: as §2
[7] = target: DNA topoisomerase 2-alpha (Homo sapiens) (UniProt P11388); assay: Inhibition of human Top2alpha assessed as suppression of supercoiled pBR322 DNA relaxation at 50 uM incubated for 30 mins by electrophoresis method
Chain of DNA topoisomerase 2-alpha (Homo sapiens) (P11388 whole entry): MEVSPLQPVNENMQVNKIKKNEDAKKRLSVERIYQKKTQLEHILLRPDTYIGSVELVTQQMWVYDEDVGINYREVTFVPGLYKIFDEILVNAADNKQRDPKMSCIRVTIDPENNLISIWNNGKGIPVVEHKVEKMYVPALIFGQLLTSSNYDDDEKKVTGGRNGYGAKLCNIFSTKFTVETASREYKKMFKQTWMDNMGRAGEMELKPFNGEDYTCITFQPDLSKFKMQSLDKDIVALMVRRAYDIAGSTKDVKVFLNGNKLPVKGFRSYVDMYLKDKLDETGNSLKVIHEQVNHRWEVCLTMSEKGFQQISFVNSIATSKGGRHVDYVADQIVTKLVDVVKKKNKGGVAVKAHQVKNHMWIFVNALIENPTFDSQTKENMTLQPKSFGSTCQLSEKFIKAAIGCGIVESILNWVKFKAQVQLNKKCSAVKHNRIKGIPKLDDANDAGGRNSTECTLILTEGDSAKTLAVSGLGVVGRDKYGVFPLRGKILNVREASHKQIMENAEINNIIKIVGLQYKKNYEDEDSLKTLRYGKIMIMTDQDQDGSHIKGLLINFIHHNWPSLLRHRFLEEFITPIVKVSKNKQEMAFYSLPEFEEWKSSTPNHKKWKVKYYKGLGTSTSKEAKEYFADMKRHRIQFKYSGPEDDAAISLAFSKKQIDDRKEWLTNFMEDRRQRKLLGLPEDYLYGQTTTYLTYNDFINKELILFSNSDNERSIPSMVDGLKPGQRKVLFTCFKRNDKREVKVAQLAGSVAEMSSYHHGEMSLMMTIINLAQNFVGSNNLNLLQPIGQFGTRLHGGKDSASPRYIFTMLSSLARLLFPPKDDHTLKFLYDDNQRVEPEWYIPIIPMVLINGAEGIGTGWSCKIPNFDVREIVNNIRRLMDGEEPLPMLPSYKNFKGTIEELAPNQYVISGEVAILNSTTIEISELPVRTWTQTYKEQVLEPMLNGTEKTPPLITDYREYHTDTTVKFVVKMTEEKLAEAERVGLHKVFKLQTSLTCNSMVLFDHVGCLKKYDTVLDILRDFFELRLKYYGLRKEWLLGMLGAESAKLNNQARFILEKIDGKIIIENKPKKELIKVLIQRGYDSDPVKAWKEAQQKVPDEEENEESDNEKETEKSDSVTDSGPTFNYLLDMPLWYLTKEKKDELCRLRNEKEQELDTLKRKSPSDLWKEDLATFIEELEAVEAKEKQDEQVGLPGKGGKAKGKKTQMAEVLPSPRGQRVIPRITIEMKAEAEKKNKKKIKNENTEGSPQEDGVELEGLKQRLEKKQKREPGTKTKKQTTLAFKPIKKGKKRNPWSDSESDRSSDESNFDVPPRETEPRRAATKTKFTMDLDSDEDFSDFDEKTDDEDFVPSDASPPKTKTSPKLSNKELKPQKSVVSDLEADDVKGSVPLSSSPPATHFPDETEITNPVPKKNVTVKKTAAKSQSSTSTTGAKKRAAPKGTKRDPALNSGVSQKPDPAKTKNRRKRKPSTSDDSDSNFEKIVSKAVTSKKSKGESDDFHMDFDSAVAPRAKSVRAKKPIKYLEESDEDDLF

[8] = system: Mus musculus; assay: Toxicity in BALB/C nude mouse xenografted with human HCT116 cells assessed as reduction in body weight at 2 mg/kg, ip administered as a single dose on 17th day and measured on 30 to 33 days post implantation; assay type: organism-based, HCT-116; set-up: dose 2 mg/kg, route intraperitoneal; conditions: in vivo; outline: as §2
[9] = system: U2OS; assay: Cytotoxicity against human U2OS cells incubated for 72 hrs by MTT assay; assay type: functional; outline: as §1
[10] = system: HCT-116; assay: Antitumor activity against human HCT116 cells xenografted in BALB/C nude mouse assessed as tumor growth inhibition at 2 mg/kg, ip administered as a single dose on 17th day and measured on 30 to 33 days post implantation; assay type: functional, organism-based; set-up: dose 2 mg/kg; outline: as §2
[11] = system: SAOS-2; assay: Cytotoxicity against human Saos2 cells incubated for 72 hrs by MTT assay; assay type: functional; conditions: SAOS-2, 72 h; outline: as §1
[12] = system: HL-60; assay: Cytotoxicity against human HL60 cells incubated for 72 hrs by MTT assay; assay type: functional; conditions: HL-60, 72 h; outline: as §1
[13] = system: PC-3; assay: Cytotoxicity against human PC3 cells incubated for 72 hrs by MTT assay; assay type: functional; conditions: PC-3, 72 h; outline: as §1
[14] = target: T1, DNA topoisomerase 1 (Homo sapiens); assay: Inhibition of Top1 assessed as suppression of supercoiled pBR322 DNA relaxation measuring appearance of short DNA fragments at 50 uM incubated for 15 mins by electrophoresis method
[15] = system: PANC-1; assay: Cytotoxicity against human PANC1 cells incubated for 72 hrs by MTT assay; assay type: functional; conditions: PANC-1, 72 h; outline: as §1
[16] = system: HepG2; assay: Cytotoxicity against human HepG2 cells incubated for 72 hrs by MTT assay; assay type: functional; conditions: HepG2, 72 h; outline: as §1
[17] = system: A549; assay: Antitumor activity against human A549 cells xenografted in BALB/C nude mouse assessed as tumor growth inhibition at 1 mg/kg, ip for 13 days measured on 30 to 33 days post implantation; assay type: functional, organism-based; set-up: dose 1 mg/kg; outline: as §2
[18] = system: Nucleic Acid; assay: Induction of DNA intercalation in Escherichia coli pBR322 DNA assessed as induction of supercoiled DNA at 100 uM incubated for 15 mins by electrophoresis based Top1 unwinding assay; assay type: nucleic-acid assay
[19] = system: A549; assay: Induction of apoptosis in human A549 cells assessed as change in cell morphology at 5 uM incubated for 48 hrs by immunostaining based light microscopy; assay type: functional
Outline: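 A549 cells exposed to 5 μM compound, or DMSO, for 48 h. Morphology judged under a light microscope.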

[20] = system: Nucleic Acid; assay: Binding affinity at calf thymus DNA at 50 uM after 20 mins by UV/vis absorbance titration based assay; assay type: nucleic-acid assay; conditions: Bos taurus
Outline: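 ct-DNA in DPBS pH 7.4, concentration set by A260 (13200 M⁻¹/cm per bp). Compounds at 50 μM in DPBS with 1% DMSO, with or without ct-DNA 0−100 μM. After 20 min equilibration at room temperature, absorption spectra recorded over 220−400 nm in a microplate reader. Hypochromic or bathochromic shifts taken as the sign of binding.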

[21] = target: T1, DNA topoisomerase 1 (Homo sapiens); assay: Inhibition of Top1 assessed as stabilization of Top1-pUC19 DNA cleavage complex measuring increase of nicked DNA at 100 uM incubated for 15 mins by electrophoresis method
[22] = system: A549; assay: Induction of apoptosis in human A549 cells at 5 uM incubated for 48 hrs by flow cytometry (reference value: 0.43%); assay type: functional
[23] = system: Mus musculus; assay: Toxicity in BALB/C nude mouse xenografted with human A549 cells assessed as reduction in body weight at 1 mg/kg, ip for 13 days measured on 30 to 33 days post implantation; assay type: organism-based; set-up: dose 1 mg/kg, route intraperitoneal; conditions: in vivo; outline: as §2
[24] = system: Nucleic Acid; assay: Binding affinity at calf thymus DNA minor groove assessed as displacement of Hoechst 33258 dye incubated for 20 mins by microplate reader based assay; assay type: nucleic-acid assay; conditions: Bos taurus
[25] = target: DNA topoisomerase 2-alpha (Homo sapiens) (UniProt P11388); assay: Inhibition of human Top2alpha assessed as stabilization of Top2-pBr322 DNA cleavage complex measuring linear DNA formation at 100 uM incubated for 20 mins by electrophoresis method
Outline: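 Top2α drug screening kit with 8 units hTop2α and pBR322 plasmid. After reaction, proteinase K (200 μg/mL final) 20 min at 50 °C. Electrophoresis in TAE with 0.5 μg/mL ethidium bromide to resolve nicked, linear, relaxed and supercoiled forms.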

Row | inhibition [5] | inhibition [7] | inhibition [14] | SMILES | GI50 [1] [nM] | GI50 [2] [nM] | GI50 [4] [nM] | Activity [8] | TGI [10] | also measured
1 | Active | inactive | Active | CN1c2ccccc2C(=O)N2CCc3c([nH]c4c(Cl)cccc34)C21 (stereo not drawn) | 2550 | < 3 | < 3 | Toxic | Active | GI50 [9]: > 296000 nM; GI50 [11]: > 296000 nM; GI50 [12]: < 3 nM; GI50 [13]: > 296000 nM; GI50 [15]: 120 nM; GI50 [16]: 2310 nM
2 | Active | Active | Active | CN1c2ccc(Cl)cc2C(=O)N2CCc3c([nH]c4ccc(O)cc34)C21 (stereo not drawn) | 120 | 5 | 5 | Toxic | Active | 
3 | Active | Active |  | CN1c2ccccc2C(=O)N2CCc3c([nH]c4ccc(O)cc34)C21 (stereo not drawn) | < 3 | < 3 | < 3 | Non-toxic | Active | TGI [17]: Active; Activity [18]: inactive; Activity [19]: Active; Activity [20]: inactive; inhibition [21]: Active; Activity [22]: 13.07%; Activity [23]: Non-toxic; Activity [24]: inactive; inhibition [25]: inactive
4 | Active |  | Active | CN1c2ccc(N)cc2C(=O)N2CCc3c([nH]c4ccc(O)cc34)C21 (stereo not drawn) | 4000 | 7 | 7 | Non-toxic | Active | Activity [18]: inactive; Activity [19]: Active; Activity [20]: inactive; inhibition [21]: Active; Activity [22]: 14.48%; Activity [24]: inactive; inhibition [25]: inactive
5 | Active |  |  | CN1c2ccc(N)cc2C(=O)N2CCc3c([nH]c4ccccc34)C21 (stereo not drawn) | > 200000 | 8920 | 150 |  |  | 

Continued, compound first:

Row | SMILES | inhibition [5] | inhibition [7] | inhibition [14] | GI50 [1] [nM] | GI50 [2] [nM] | GI50 [4] [nM] | Activity [8] | TGI [10] | also measured
6 | CN1c2ccc(Cl)cc2C(=O)N2CCc3c([nH]c4ccccc34)C21 (stereo not drawn) | Active | inactive |  | < 3 | < 3 | < 3 |  |  | Activity [3]: Non-toxic; TGI [6]: inactive
7 | Cc1cccc2c1C(=O)N1CCc3c([nH]c4ccccc34)C1N2C (stereo not drawn) |  |  |  | 14300 | 13100 | 20200 |  |  | 
8 | Cc1cccc2c1N(C)C1c3[nH]c4ccccc4c3CCN1C2=O (stereo not drawn) | Active |  |  | 230 | 11 | 84 |  |  | 
9 | CN1c2ccccc2C(=O)N2CCc3c([nH]c4ccc(OCC5CO5)cc34)C21 (stereo not drawn) |  |  |  | 48900 | 2980 | 610 |  |  | 
